Reference: ChEMBL document CHEMBL4130432, “Lipid Peroxidation and Cyclooxygenase Enzyme Inhibitory Compounds from Prangos haussknechtii” (J Nat Prod, 2017)

What was measured:
[1] = Antioxidant activity assessed as inhibition of ferrous chloride-induced lipid peroxidation in […] labelled SLPC large unilamellar vesicle measured over 21 mins by fluorescence assay; type: functional
Outline: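 Vesicle model: large unilamellar vesicles carrying the fluorescent probe 3-[p-(6-phenyl)-1,3,5-hexatrienyl]phenylpropionic acid. Lipid peroxidation was followed by the emitted fluorescence on a fluorometer. Values are 50% inhibitory concentrations, expressed as mean ± SEM (n = 2).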

[2] = molecular target: T1, Prostaglandin G/H synthase 2 (Homo sapiens, UniProt P35354); test: Inhibition of human COX2 expressed in insect cells using arachidonic acid as substrate pretreated for 3 mins followed by substrate addition measured immediately; type: cell-based
T1 sequence (P35354 whole entry): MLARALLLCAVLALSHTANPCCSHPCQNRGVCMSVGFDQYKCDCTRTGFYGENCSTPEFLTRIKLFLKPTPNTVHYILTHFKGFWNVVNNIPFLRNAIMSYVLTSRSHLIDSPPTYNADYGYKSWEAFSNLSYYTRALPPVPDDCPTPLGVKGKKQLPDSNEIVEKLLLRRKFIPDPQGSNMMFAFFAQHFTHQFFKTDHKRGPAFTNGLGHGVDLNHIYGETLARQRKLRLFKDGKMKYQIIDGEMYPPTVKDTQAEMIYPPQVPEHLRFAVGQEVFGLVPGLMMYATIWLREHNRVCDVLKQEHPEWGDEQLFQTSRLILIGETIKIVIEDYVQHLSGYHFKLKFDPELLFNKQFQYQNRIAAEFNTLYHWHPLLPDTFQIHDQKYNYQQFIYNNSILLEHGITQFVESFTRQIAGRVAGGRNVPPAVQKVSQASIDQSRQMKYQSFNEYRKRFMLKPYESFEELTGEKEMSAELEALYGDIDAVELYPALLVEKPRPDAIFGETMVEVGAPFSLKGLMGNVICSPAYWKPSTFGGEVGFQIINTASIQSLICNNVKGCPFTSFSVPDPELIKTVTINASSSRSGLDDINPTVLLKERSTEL

[3] = molecular target: T2, Prostaglandin G/H synthase 1 (Ovis aries, UniProt P05979); test: Inhibition of ovine COX1 using arachidonic acid as substrate pretreated for 3 mins followed by substrate addition measured immediately
T2 sequence (P05979 whole entry): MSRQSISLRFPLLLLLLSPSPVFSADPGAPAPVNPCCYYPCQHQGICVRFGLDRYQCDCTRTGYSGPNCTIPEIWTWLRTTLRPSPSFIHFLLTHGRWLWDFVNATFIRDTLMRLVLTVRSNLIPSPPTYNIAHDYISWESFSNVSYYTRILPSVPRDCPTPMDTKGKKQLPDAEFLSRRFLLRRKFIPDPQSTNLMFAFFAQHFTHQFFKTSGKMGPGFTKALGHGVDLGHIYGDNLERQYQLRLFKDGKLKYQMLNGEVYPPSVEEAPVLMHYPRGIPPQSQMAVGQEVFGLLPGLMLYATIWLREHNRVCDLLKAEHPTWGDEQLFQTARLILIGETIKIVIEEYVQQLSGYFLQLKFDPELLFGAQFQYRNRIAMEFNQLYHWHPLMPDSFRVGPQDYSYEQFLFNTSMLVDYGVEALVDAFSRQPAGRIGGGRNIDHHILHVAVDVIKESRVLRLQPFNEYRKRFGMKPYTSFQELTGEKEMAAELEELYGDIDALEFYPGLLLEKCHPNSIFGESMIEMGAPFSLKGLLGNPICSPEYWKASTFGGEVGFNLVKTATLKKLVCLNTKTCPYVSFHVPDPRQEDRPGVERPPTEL
Outline: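 COX-1 enzyme was prepared in-house from ram seminal vesicles. Activity was monitored in a micro oxygen chamber using an oxygen electrode attached to a biological oxygen monitor.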

[4] = Antioxidant activity assessed as redox reaction between compound and MTT in DMSO measured after 6 hrs; type: functional
Outline: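 Reduction of MTT to formazan was read on a microplate reader. Results are reported as 50% inhibitory concentrations, mean ± SEM (n = 2).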

| Structure (SMILES) | IC50 [1] [µM] | IC50 ([2]; read-out: IC50) [µM] | IC50 [4] [µM] | other results |
| --- | --- | --- | --- | --- |
| COc1ccc2ccc(=O)oc2c1C/C=C(\C)COC(=O)CC(C)C | 86.1 | 56.4 | 128 | IC50 ([3]; read-out: IC50): 47.7 µM |
| COc1ccc2ccc(=O)oc2c1C/C=C(\C)COC(=O)C=C(C)C | 62.6 | 45.3 | 122 | IC50 ([3]; read-out: IC50): 36.8 µM |
| CC(=O)OC1C2OC(CC(C)=CC2=O)C1(O)C=C(C)C (centres undefined) | 114 |  | 67.1 | IC50 [2]: Not Active; IC50 [3]: Not Active |
| Cc1cc(C(C)(C)C)c(O)c(C(C)(C)C)c1 [BUTYLATED HYDROXYTOLUENE] | 6.9 |  |  |  |
| COc1ccc2cc([C@H](C)C(=O)O)ccc2c1 [NAPROXEN] |  | 52.2 |  |  |
| CCC(C)C(C(=O)O)N(C(=O)C(N)CC(C)C)C(C(=O)O)C(C)CC (centres undefined) | 43 | 34.6 | 48.6 | IC50 [3]: Not Active |
| CC(=O)Oc1ccccc1C(=O)O [ASPIRIN] |  |  |  | IC50 [2]: Not Active |
| COc1ccc2ccc(=O)oc2c1CC=C(C)C [OSTHOLE] | 120 | 81.1 |  | IC50 ([3]; read-out: IC50): 52.5 µM |
| O=C(O)C(O)Cc1ccccc1 (centres undefined) | 161 |  |  |  |
| O=C1O[C@H]([C@@H](O)CO)C(O)=C1O [ASCORBIC ACID] |  |  | 142 |  |

Further lines, with some results ahead:

| IC50 [1] [µM] | IC50 ([2]; read-out: IC50) [µM] | Structure (SMILES) | IC50 [4] [µM] | other results |
| --- | --- | --- | --- | --- |
| 63.7 |  | CC(C)=CCOc1c2ccoc2cc2oc(=O)ccc12 [ISOIMPERATORIN] |  |  |
| 74.8 |  | CC1(C)O[C@H]1COc1c2ccoc2cc2oc(=O)ccc12 [OXYPEUCEDANIN] |  |  |
| 10 |  | CC(C)(C)c1cc(O)ccc1O [E319] | 150 |  |
| 97.7 |  | O=C(O)CC(O)C(=O)O (centres undefined) [MALIC ACID] |  |  |
